In brackets after ≈: the same amount, converted by molar mass. Activity calls are given as the source filed them. No cut-off for these calls is given here.
What was measured:
[1] = Elimination half life in ICR mouse at 20 mg/kg, po; assay type: ADME, organism-based; design: dose 20 mg/kg, route oral; conditions: in vivo, read-out: beta t1/2 (converted)
Staphylococcus aureus [2] = experiment: Antibacterial activity against methicillin-resistant Staphylococcus aureus ATCC 27660 in iv dosed ICR mouse peritonitis infection model assessed as survival rate administered at 0.5 and 7.5 hrs post infection; assay type: functional; conditions: ATCC 27660, iv
[3] = system: Staphylococcus epidermidis; experiment: Antibacterial activity against Staphylococcus epidermidis ATCC 35547 after 16 to 20 hrs by broth microdilution method; assay type: functional
Staphylococcus aureus [4] = experiment: Antibacterial activity against methicillin-resistant Staphylococcus aureus ATCC 27660 in po dosed ICR mouse peritonitis infection model assessed as survival rate administered at 0.5 and 7.5 hrs post infection; assay type: functional; conditions: ATCC 27660, po
[5] = Cmax in ICR mouse at 20 mg/kg, po; assay type: ADME, organism-based; design: dose 20 mg/kg, route oral; conditions: in vivo
[6] = Primary phase half life in ICR mouse at 20 mg/kg, iv; assay type: ADME, organism-based; design: dose 20 mg/kg, route intravenous; conditions: in vivo, read-out: alphat1/2
[7] = Tmax in ICR mouse at 20 mg/kg, po; assay type: ADME, organism-based; design: dose 20 mg/kg, route oral; conditions: in vivo
[8] = AUC (0 to infinity) in ICR mouse at 20 mg/kg, iv; assay type: ADME, organism-based; design: time infinity, dose 20 mg/kg, route intravenous; conditions: plasma
Staphylococcus aureus [9] = experiment: Antibacterial activity against vancomycin/methicillin-resistant Staphylococcus aureus VRS1 clinical isolate after 16 to 20 hrs by broth microdilution method; assay type: functional
Bacillus cereus = experiment: Antibacterial activity against Bacillus cereus ATCC 13061 after 16 to 20 hrs by broth microdilution method; assay type: functional
HepG2 = experiment: Cytotoxicity against human HepG2 cells assessed as cell viability after 16 hrs by XTT assay; assay type: cell-based; conditions: HepG2, 16 h
Outline: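 HepG2 cells were run in triplicate in an XTT viability assay. IC50 was derived from the concentration–response data.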

[10] = Terminal half life in ICR mouse at 20 mg/kg, iv; assay type: ADME, organism-based; design: dose 20 mg/kg, route intravenous; conditions: in vivo, read-out: beta t1/2 (converted)
[11] = AUC (0 to infinity) in ICR mouse at 20 mg/kg, po; assay type: ADME, organism-based; design: time infinity, dose 20 mg/kg, route oral; conditions: plasma
[12] = Plasma protein binding in human at 10 uM after 6 hrs by equilibrium dialysis assay; assay type: ADME, cell-free
[13] = system: Staphylococcus haemolyticus; experiment: Antibacterial activity against Staphylococcus haemolyticus ATCC 29970 after 16 to 20 hrs by broth microdilution method; assay type: functional
Staphylococcus aureus [14] = experiment: Antibacterial activity against methicillin-resistant Staphylococcus aureus ATCC 27660 in po dosed ICR mouse peritonitis infection model assessed as survival rate administered at 1 hr post infection; assay type: functional; conditions: ATCC 27660, po
Outline: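 Female ICR mice, 6–8 weeks, given 0.5 mL ip of S. aureus (final 5×10^7 cfu/mL in 5% mucin). Six mice per dose level; a single oral dose at 1 h post-infection.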

Staphylococcus aureus [15] = experiment: Bactericidal activity against methicillin-sensitive Staphylococcus aureus ATCC 29213 after 48 hrs; assay type: functional; conditions: ATCC 29213, 48 h
Staphylococcus aureus [16] = experiment: Antibacterial activity against methicillin-resistant Staphylococcus aureus ATCC 27660 in ICR mouse peritonitis infection model assessed as survival rate at 20 mg/kg, iv administered at 0.5 and 7.5 hrs post infection measured for 48 hrs; assay type: functional, organism-based; design: dose 20 mg/kg
Outline: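 Female ICR mice, 6–8 weeks, ~20 g, n = 6 per group. Bacteria at 10^8 cfu/mL mixed 1:1 with 10% mucin just before use; 0.5 mL given ip (final 5×10^7 cfu/mL, 5% mucin). Compound at 20 mg/kg iv by tail vein, twice, at 30 min and 7.5 h post-infection. […] Survivors counted at 48 h.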

Streptococcus pyogenes = experiment: Antibacterial activity against Streptococcus pyogenes ATCC 49399 after 16 to 20 hrs by broth microdilution method; assay type: functional
Enterococcus faecium [17] = experiment: Antibacterial activity against Enterococcus faecium NCTC 7171 after 16 to 20 hrs by broth microdilution method; assay type: functional
Mus musculus [18] = experiment: AUC (0 to 24 hrs) in ICR mouse at 20 mg/kg, iv; assay type: ADME, organism-based, Plasma; design: time < 24 hr, dose 20 mg/kg, route intravenous; conditions: in vivo
Enterococcus faecalis = experiment: Antibacterial activity against vancomycin-resistant Enterococcus faecalis 99 clinical isolate after 16 to 20 hrs by broth microdilution method; assay type: functional
Streptococcus oralis = experiment: Antibacterial activity against Streptococcus oralis ATCC 9811 after 16 to 20 hrs by broth microdilution method; assay type: functional
[19] = Volume of distribution in ICR mouse at 20 mg/kg, iv; assay type: ADME, organism-based; design: dose 20 mg/kg, route intravenous; conditions: in vivo
Staphylococcus aureus [20] = experiment: Antibacterial activity against methicillin-sensitive Staphylococcus aureus ATCC 29213 after 16 to 20 hrs by broth microdilution method; assay type: functional
[21] = Distribution phase half life in ICR mouse at 20 mg/kg, po; assay type: ADME, organism-based; design: dose 20 mg/kg, route oral; conditions: in vivo, read-out: alphat1/2 (converted)
Enterococcus faecium [22] = experiment: Ratio of MBC to MIC for Enterococcus faecium NCTC 7171; assay type: functional
[23] = Clearance in ICR mouse at 20 mg/kg, iv; assay type: ADME, organism-based; design: dose 20 mg/kg, route intravenous; conditions: in vivo
Mus musculus [24] = experiment: AUC (0 to 24 hrs) in ICR mouse at 20 mg/kg, po; assay type: ADME, organism-based, Plasma; design: time < 24 hr, dose 20 mg/kg, route oral; conditions: in vivo

FC(F)(F)c1ccc(Oc2ccc(-c3noc(-c4ccc5[nH]ccc5c4)n3)cc2)cc1
half-life [1]: 18.6 h | ED50 (Staphylococcus aureus [2]): 7.6 mg/kg | MIC [3]: 4 µg/mL (≈ 9.49 µM) | ED50 (Staphylococcus aureus [4]): 1.7 mg/kg | Cmax [5]: 2340 ng/mL | half-life [6]: 32.4 s | Tmax [7]: 6 h | AUC(0-inf) [8]: 58700 ng·h/mL | MIC (Staphylococcus aureus [9]): 1 µg/mL (≈ 2.37 µM) | MIC (Bacillus cereus): 16 µg/mL (≈ 38 µM) | IC50 (HepG2): 75.7 µg/mL (≈ 180 µM) | half-life [10]: 9.6 h | AUC(0-inf) [11]: 67700 ng·h/mL | PPB [12]: 98.2% | MIC [13]: 8 µg/mL (≈ 19 µM) | ED50 (Staphylococcus aureus [14]): 3.1 mg/kg | MBC (Staphylococcus aureus [15]): 2 µg/mL (≈ 4.75 µM) | Activity (Staphylococcus aureus [16]): Active | MIC (Streptococcus pyogenes): 64 µg/mL (≈ 152 µM) | MIC (Enterococcus faecium [17]): 2 µg/mL (≈ 4.75 µM) | AUC (Mus musculus [18]): 3140 µg·min/mL | MIC (Enterococcus faecalis): 16 µg/mL (≈ 38 µM) | MIC (Streptococcus oralis): 128 µg/mL (≈ 304 µM) | Vd [19]: 4.73 L/kg | MIC (Staphylococcus aureus [20]): 2 µg/mL (≈ 4.75 µM) | half-life [21]: 15.9 h | Ratio (Enterococcus faecium [22]): 2 | clearance [23]: 5.68 mL/min/kg | AUC (Mus musculus [24]): 3060 µg·min/mL
